According to ChEMBL document CHEMBL1125701 (J Med Chem, 1991):

What was measured:
[1] = biological target: Delta-type opioid receptor (Mus musculus) (UniProt P32300); assay: Antagonistic potency at opioid receptor delta (20 nM) (Ke =IC50 in the presence of antagonist divided by the control IC50 value); format: functional
Procedure, shortened: (§1)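 Electrically stimulated mouse vas deferens preparation, δ agonist DADLE. The antagonist was incubated with the tissue for 15 min before agonist testing. DADLE IC50 was measured with and without antagonist on the same preparation. IC50 ratio = IC50 with antagonist / control IC50. Ke = [antagonist]/(IC50 ratio − 1).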

[2] = biological target: Kappa-type opioid receptor (Cavia porcellus) (UniProt P41144); assay: Selectivity ratio is Ki value of opioid receptor kappa to that of delta-opioid receptor
[3] = biological target: Kappa-type opioid receptor (Cavia porcellus) (UniProt P41144); assay: Antagonistic potency at opioid receptor kappa (200 nM) (Ke =IC50 in the presence of antagonist divided by the control IC50 value); format: functional
Procedure, shortened: (§2)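 Electrically stimulated guinea pig ileal longitudinal muscle, κ agonist ethylketazocine. The antagonist was preincubated for 15 min before agonist testing. Agonist IC50 was measured with and without antagonist on the same preparation. IC50 ratio = IC50 with antagonist / control IC50. Ke = [antagonist]/(IC50 ratio − 1).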

[4] = biological target: Mu-type opioid receptor (Cavia porcellus) (UniProt P97266); assay: Selectivity ratio is IC50 value of mu-opioid receptor to that of delta-opioid receptor
[5] = biological target: Mu-type opioid receptor (Cavia porcellus) (UniProt P97266); assay: Antagonistic potency at opioid receptor mu (200 nM) (Ke =IC50 in the presence of antagonist divided by the control IC50 value); format: functional
Procedure, shortened: as §2, with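 “μ” for “κ”, “morphine.” for “ethylketazocine.”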

[6] = biological target: Kappa-type opioid receptor (Cavia porcellus) (UniProt P41144); assay: Selectivity ratio is IC50 value of opioid receptor kappa to that of opioid receptor delta
[7] = biological target: Kappa-type opioid receptor (Homo sapiens) (UniProt P41145); assay: Competitive inhibition of Ethylketazocine on Guinea pig ileal longitudinal muscle for the opioid receptor kappa at 200 nM; format: functional; procedure, shortened: as §2
[8] = biological target: Mu-type opioid receptor (Cavia porcellus) (UniProt P97266); assay: Selectivity ratio is Ki value of mu-opioid receptor to that of delta-opioid receptor
[9] = biological target: Mu-type opioid receptor (Homo sapiens) (UniProt P35372); assay: Competitive inhibition of Morphine on Guinea pig ileal longitudinal muscle for the opioid receptor mu at 200 nM; format: functional
Procedure, shortened: as §2, with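 “μ” for “κ”, “morphine.” for “ethylketazocine.”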

[10] = biological target: Delta-type opioid receptor (Mus musculus) (UniProt P32300); assay: Antagonistic potency at opioid receptor delta (200 nM) (Ke =IC50 in the presence of antagonist divided by the control IC50 value); format: functional; procedure, shortened: as §1
Mu-type opioid receptor = Mu-type opioid receptor (Cavia porcellus, UniProt P97266); assay: Compound was evaluated for the binding affinity to Opioid receptor mu using [3H]DAMGO as radioligand in guinea pig brain membrane; format: cell membranes
[11] = biological target: Kappa-type opioid receptor (Cavia porcellus) (UniProt P41144); assay: Selectivity ratio is IC50 value of opioid receptor kappa to that of delta-opioid receptor
[12] = biological target: Kappa-type opioid receptor (Cavia porcellus, UniProt P41144); assay: Compound was evaluated for the binding affinity to opioid receptor kappa using [3H]-EK as radioligand in guinea pig brain membrane; format: cell membranes
Procedure, shortened: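 Radioligand displacement in guinea pig brain membranes, modified from an earlier published method. [3H]EK was used with 1 μM DAMGO present to block μ sites.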

[13] = biological target: Mu-type opioid receptor (Cavia porcellus) (UniProt P97266)
[14] = biological target: Delta-type opioid receptor (Mus musculus) (UniProt P32300); assay: Antagonistic potency at opioid receptor delta (100 nM) (Ke =IC50 in the presence of antagonist divided by the control IC50 value); format: functional; procedure, shortened: as §1
[15] = biological target: Kappa-type opioid receptor (Cavia porcellus) (UniProt P41144)
[16] = biological target: Mu-type opioid receptor (Homo sapiens) (UniProt P35372); conditions: 100 nM
[17] = biological target: Kappa-type opioid receptor (Homo sapiens) (UniProt P41145); conditions: 100 nM
[18] = biological target: Kappa-type opioid receptor (Cavia porcellus) (UniProt P41144); assay: Antagonistic potency at opioid receptor kappa (20 nM) (Ke =IC50 in the presence of antagonist divided by the control IC50 value); format: functional; procedure, shortened: as §2
[19] = biological target: Kappa-type opioid receptor (Homo sapiens) (UniProt P41145); assay: Competitive inhibition of Ethylketazocine on Guinea pig ileal longitudinal muscle for the opioid receptor kappa at 20 nM; format: functional; procedure, shortened: as §2

## Oc1ccc2c3c1O[C@H]1c4nc5ccccc5nc4C[C@@]4(O)[C@@H](C2)N(CC2CC2)CC[C@]314
[1]
  Ke: 1.9
[2]
  Ratio: 227
[3]
  Ke: 10
[4]
  Ratio: 3
[5]
  Ke: 5.5
[6]
  Ratio: 5
[7]
  IC50 ratio: 21
[8]
  Ratio: 9
[9]
  IC50 ratio: 37

## Oc1ccc2c3c1O[C@H]1C(c4c[nH]c5ccccc45)=CC[C@@]4(O)[C@@H](C2)N(CC2CC2)CC[C@]314
[10]
  Ke: 5.1
[2]
  Ratio: 6
Mu-type opioid receptor
  Ki: 0.63 nM
[3]
  Ke: 0.83
[4]
  Ratio: 0.21
[11]
  Ratio: 0.16
[5]
  Ke: 1.1
[7]
  IC50 ratio: 243
[12]
  Ki: 6.2 nM
[8]
  Ratio: 0.6
[9]
  IC50 ratio: 189

## Oc1ccc2c3c1O[C@H]1C(c4ccccc4)=CC[C@@]4(O)[C@@H](C2)N(CC2CC2)CC[C@]314
[13]
  Ke: 0.68
[14]
  Ke: 13.5
[15]
  Ke: 1.7
[16]
  IC50 ratio: 148

## Oc1ccc2c3c1O[C@H]1c4nc5ccccc5cc4C[C@@]4(O)[C@@H](C2)N(CC2CC2)CC[C@]314
[13]
  Ke: 11
[14]
  Ke: 1.9
[4]
  Ratio: 6
[15]
  Ke: 15.4
[6]
  Ratio: 8
[17]
  IC50 ratio: 7.5
[16]
  IC50 ratio: 9.9

## Oc1ccc2c3c1O[C@H]1C(c4ccc[nH]4)=CC[C@@]4(O)[C@@H](C2)N(CC2CC2)CC[C@]314
[14]
  Ke: 8.2
[6]
  Ratio: 0.03
[18]
  Ke: 0.23
[19]
  IC50 ratio: 89

## Cn1c2c(c3c1[C@@H]1Oc4c(O)ccc5c4[C@@]14CCN(CC1CC1)[C@H](C5)[C@]4(O)C3)CCCC2
[13]
  Ke: 158
[15]
  Ke: 254

## Oc1ccc2c3c1O[C@H]1c4oc5ccccc5c4C[C@@]4(O)[C@@H](C2)N(CC2CC2)CC[C@]314
[1]
  Ke: 0.27
[3]
  Ke: 48
[5]
  Ke: 27
